Pemphigus Ab inh: human desmoglein-3 autoantibody binding inhibition; binding (percent of control), % at 10 µM; DSG3-coupled beads, scFv-anti-DSG3-GFP binding, flow cytometry; stronger effect = lower value; 310,000 compounds, 0.48% hits;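 active means binding more than 3 SD below its plate's average and above zero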;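 further: hits lower antibody fragment binding to DSG3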
Arrestin-AP2 inh: human beta-arrestin and AP2 interaction inhibition. FITC-arrestin peptide / GST-AP2 beads, flow cytometry; AP2 beta2 appendage carries R879A mutation. inhibition, % at 10 µM. 340,000 compounds, 0.31% hits;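 active means inhibition above a set limit, near 3 SD of compounds lacking own fluorescence, cut at about 54% in these data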;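 further: plate controls were DMSO wells for no effect and 5 µM unlabelled arrestin peptide for full effect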
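Test system: GST-tagged AP2 beta2-adaptin appendage (R879A) on 4 µm glutathione beads; also added: fluorescein-tagged arrestin peptide at 50 nM final; timing: 12 min plus 1 h, RT; signal: flow cytometry, FL1 (488/535 nm); read-out: percent drop in bead-associated FITC signal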
Neddyl block: blocks human cullin neddylation; P61081+Q13564; TR-FRET cullin neddylation, biochemical; inhibition, % at 25 µM; 360,000 compounds, 0.58% hits; AID 651699; in the data active means inhibition above about 36%
Target sequence (P61081 whole entry, looked up): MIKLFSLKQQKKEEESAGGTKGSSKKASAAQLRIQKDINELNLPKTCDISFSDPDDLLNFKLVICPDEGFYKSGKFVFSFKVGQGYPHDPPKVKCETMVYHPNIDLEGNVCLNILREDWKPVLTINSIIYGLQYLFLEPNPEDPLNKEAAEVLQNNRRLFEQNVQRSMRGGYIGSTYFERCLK
Target sequence (Q13564 whole entry, looked up): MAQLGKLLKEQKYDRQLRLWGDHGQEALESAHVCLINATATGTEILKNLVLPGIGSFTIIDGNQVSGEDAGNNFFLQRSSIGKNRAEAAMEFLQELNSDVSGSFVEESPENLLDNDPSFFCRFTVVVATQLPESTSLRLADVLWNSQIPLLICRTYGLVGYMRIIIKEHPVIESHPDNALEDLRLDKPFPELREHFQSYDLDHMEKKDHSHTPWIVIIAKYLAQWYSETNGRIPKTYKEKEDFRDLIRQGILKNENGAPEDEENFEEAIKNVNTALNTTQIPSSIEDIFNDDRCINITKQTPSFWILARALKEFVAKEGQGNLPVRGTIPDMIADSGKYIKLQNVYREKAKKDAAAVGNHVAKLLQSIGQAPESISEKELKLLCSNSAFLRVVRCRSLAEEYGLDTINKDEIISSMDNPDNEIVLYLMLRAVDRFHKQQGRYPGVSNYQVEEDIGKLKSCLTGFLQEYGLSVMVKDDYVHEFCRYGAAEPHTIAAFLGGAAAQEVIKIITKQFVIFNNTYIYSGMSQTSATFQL
Efflux pump inh: blocks antifungal efflux pumps in multiplex yeast assay. 330,000 compounds, 0.44% hits. inhibition, % at 10 µM. S. cerevisiae Candida pump triplex, Nile Red efflux. AID 485275;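 active means plate passing quality check with inhibition over a set limit, or well fluorescence over plate mean plus 4 SD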;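 further: Nile Red retained in pooled yeast measured as flow cytometry median fluorescence; 0% = buffer negative control and 100% = Enniatin B positive control; higher means more Nile Red kept so more efflux inhibition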
Neddyl inh conf: cullin neddylation inhibition, confirmation; calls only at 25 µM; TR-FRET cullin neddylation biochemical assay; AID 652217; 1,800 compounds, 13% hits; shares compounds with Neddyl block; in the data active means inhibition above about 40%;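 further: neddylation substrate is the cullin 1 ring ligase complex with SKP2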
Active calls of the source: *; i = inactive; x = no result shown; + = active, no number. A selection: hits, their analogues and other compounds. The true share with any hit is near 1.7%.

SMILES | Pemphigus Ab inh | Arrestin-AP2 inh | Neddyl block | Efflux pump inh | Neddyl inh conf
O=C(CCNS(=O)(=O)c1ccccc1)OCC(=O)c1ccc(Cl)cc1 | 102.0 | -1.3 | 2.9 | -0.1 | x
C/C(=N\NC(=O)c1cc(Br)ccc1O)c1cccc(NC(=O)c2ccccc2F)c1 | x | -8.7 | 53.7* | -0.1 | i
CC(=O)c1ccc(NC(=O)c2cn(-c3ccccc3)nc2-c2ccncc2)cc1 | 69.1* | 11.3 | -72.3 | 0.1 | x
COc1ccc2[nH]c(C(=O)N/N=C/c3ccc(O)cc3O)cc2c1 | 132.7 | -0.7 | 48.1* | 0.0 | x
Cc1ccc(Cl)cc1NC(=O)C(=O)N/N=C/c1ccc2c(c1)OCO2 | 105.0 | 11.0 | 38.9* | 0.1 | i
COc1ccccc1C(CNC(=O)c1ccc(NS(=O)(=O)c2ccc3c(c2)OCCO3)cc1)N(C)C (centres undefined) | 99.1 | -10.8 | 0.3 | -0.2 | x
CN(C)c1cccc(C(=O)OCC(=O)NCC2CCCO2)c1 (centres undefined) | 108.2 | 5.0 | 5.0 | 0.0 | x
CCCn1c(NC(=O)c2ccc(Br)cc2)nc2ccccc21 | 84.9* | -0.2 | -170.4 | 0.0 | x
CCCN(CCC)c1cc(Cl)nc(N)n1 | 97.4 | 29.8 | 4.9 | 0.0 | x
O=C(NCC1CCCO1)c1ccc2c(c1)C(=O)N(c1cccc([N+](=O)[O-])c1)C2=O (centres undefined) | 41.1* | 13.1 | -30.5 | 0.4 | x
C[C@H](CO)N1C[C@H](C)[C@@H](CN(C)Cc2ccncc2)Oc2c(NC(=O)Cc3ccccc3)cccc2C1=O | 103.3 | 6.1 | -4.6 | -0.3 | x
N#C/C(=C(/O)CN1CCCCC1)c1nc(-c2ccc(Cl)cc2)cs1 | 103.4 | 0.4 | -2.6 | -0.3 | x
CC(Sc1ccc(S(=O)(=O)N2CCCCCC2)cn1)C(N)=O (centres undefined) | 98.7 | -7.5 | 11.2 | x | x
Oc1ccc(/C=N/Nc2nc(-c3cccnc3)nc3ccccc23)c(O)c1 | 78.4* | 8.3 | 10.8 | -0.1 | x
CCCCNC(=O)c1cc2c(C)cc(C)cc2[nH]1 | 109.6 | 14.7 | 44.4* | 0.0 | i
COc1ccc2oc(=O)c(-c3nc4ccccc4o3)cc2c1 | 97.3 | -3.5 | 48.6* | 0.0 | +
Cc1cc2n(n1)C(c1ccc(O)cc1)Nc1ccccc1-2 (centres undefined) | x | 10.6 | 42.3* | -0.3 | i
Cc1c(OC(C)C(=O)NCCN2CCOCC2)ccc2c3c(c(=O)oc12)CCCC3 (centres undefined) | 88.2 | -1.0 | 41.2* | -0.2 | x
OC1CCN(c2c3c(nc4cc(-c5ccc(Cl)cc5)nn24)CCC3)CC1 | 115.7 | -7.5 | 40.3* | 0.0 | i
COC(=O)c1cc(NC(=O)c2c(-c3ccccc3)noc2C)ccc1N1CCOCC1 | 99.9 | 1.1 | 38.3* | -0.2 | i
CCOC(=O)Cn1c(=NC(=O)c2cc(-c3cccs3)nc3ccccc23)sc2cc(S(N)(=O)=O)ccc21 | 78.6 | 14.7 | 37.0 | 0.0 | x
O=C(Nc1ccc2nc(-c3ccccc3)oc2c1)c1ccco1 | 76.9 | 0.8 | 37.5* | -0.1 | i
COc1ccc(N2CCN(C(=S)Nc3cccc(C)c3C)CC2)cc1 | 48.6* | 33.6 | -3.4 | 0.2 | x
Cc1cc(C)n2nc(C(=O)N3CCCC(N4CCN(c5ccccc5C)CC4)C3)cc2n1 (centres undefined) | 105.9 | -8.7 | 47.4* | x | i
Cc1ccc(/C=C2/SC(=S)N(C3CCCCC3)C2=O)o1 | 88.5 | 62.0* | -6.2 | 0.4 | x
SMILES | Pemphigus Ab inh | Arrestin-AP2 inh | Neddyl block | Efflux pump inh | Neddyl inh conf
O=C(NCC1CCCO1)C1CCC(=O)N1Cc1ccccc1Cl (centres undefined) | 104.1 | 7.8 | 3.1 | 0.0 | x
O=C(C[C@H]1C/C=C\CC[C@H](Cc2ccc(F)cc2)C(=O)OC[C@@H](Cc2c[nH]c3ccccc23)NC1=O)NCCO | 100.5 | x | -7.7 | 0.2 | x
COc1ccc(-c2nc3c4ccccc4ccn3c2CN2CCCCC2)cc1OC | 95.0 | -1.8 | 42.5* | 0.2 | i
COc1ccccc1C(=O)O[C@H]1[C@H](Cc2ccccc2)NS(=O)(=O)[C@H]2C[C@@H]3C=C[C@]12O3 | 100.8 | 2.5 | -31.5 | -0.6 | x
CCN(CC(=O)Nc1c(F)cccc1F)C(=O)CNC(=O)c1sc2ccccc2c1Cl | x | -10.0 | -117.5 | -0.1 | x
CC(=O)N(Nc1ccccc1)c1ccccc1 | 67.3* | 8.0 | -2.8 | 0.1 | x
Cc1ccc(-n2c(O)c(/C=N/NC(=O)C3COc4ccccc4O3)c3ccccc3c2=O)cc1 (centres undefined) | 126.2 | -4.7 | 43.6* | 0.2 | i
COc1ccc(Cl)c2sc(NC(=O)C3=COCCO3)nc12 | 94.6 | -6.9 | 42.0* | 0.0 | i
CCC(C)[C@H](NC(=O)C1CCN(C(=O)[C@H](Cc2ccccc2)NS(=O)(=O)c2ccc(C)cc2)CC1)C(=O)O (some centres undefined) | 92.0 | 7.3 | 6.1 | -0.1 | x
Cc1cc(=O)oc2c(C)c(OCC(=O)N(C)C)ccc12 | 103.3 | -3.4 | 41.0* | -0.1 | i
CCNC(=S)N(CCN(C)C)Cc1cc2cc(OCC)ccc2[nH]c1=O | x | 16.8 | 41.3* | 0.0 | i
O=C(N1CCCCC1)N1CCN(S(=O)(=O)c2cccc([N+](=O)[O-])c2)CC1 | 99.2 | -4.9 | -35.3 | 0.0 | x
COc1cc(C2C3=C(CC(C)(C)CC3=O)Nc3c2c(=O)[nH]c(=O)n3Cc2ccccc2)ccc1O (centres undefined) | 99.3 | 5.2 | 32.7 | -0.8 | x
Cc1ccc(C(=O)N/C(=C/c2ccc(N(C)C)cc2)C(=O)NCC2CCCO2)cc1 (centres undefined) | 35.2* | 35.8 | 2.2 | -0.3 | x
COc1ccc(/C=N\NC(=O)c2cc3c(ccc4ccccc43)o2)cc1O | 100.4 | 0.3 | 44.6* | -0.1 | i
COc1ccc(C=NNC(=O)c2ccccc2OCc2ccc(F)cc2)c(OC)c1 | 101.5 | 0.8 | 41.6* | -0.2 | i
COc1cc2c(cc1OC)C(=O)N1[C@H]3c4ccccc4OC[C@@H]3[C@H](c3ccccc3)[C@]1(C)C(=O)N2 | 97.7 | -5.9 | -17.7 | 0.0 | x
CC(C)(C)OC(=O)N1CCC2(CC1)Oc1ccc(F)cc1C(=O)C21CC(c2ccc(Cl)cc2)=NO1 (centres undefined) | x | x | x | 0.2 | x
CN(Cc1cccs1)C(=O)c1cc(S(=O)(=O)N2CCOCC2)ccc1N1CCCC1 | x | 34.3 | 12.0 | 0.2 | x
Cc1ccc(NC(=O)CSc2nnc(NC(=O)c3ccco3)s2)cc1 | 5.9* | 3.6 | 19.7 | 0.0 | x
O=c1[nH]cnc2sc3c(c12)CCN(Cc1ccccc1)C3 | 104.2 | 0.4 | 39.7* | 1.0 | i
COc1ccc(NC2=Nc3ccccc3N3C2=Nc2c(c(C)nn2-c2ccc(C)cc2)C3c2cccnc2)cc1 (centres undefined) | 83.2 | 14.7 | x | 0.3 | x
NCCNC(=O)c1c(NC(=O)c2ccccc2)sc2c1CCCC2 | 109.0 | -19.1 | 45.6* | -0.1 | i
O=C(O)c1ccc(/C=N/NC(=O)c2cc3c(ccc4ccccc43)o2)cc1 | 105.2 | 13.1 | 42.9* | -0.1 | i
CSCCC(NC(=O)c1ccco1)C(=O)NCC1CCCCC1 (centres undefined) | 99.8 | 11.9 | 16.6 | -0.2 | x
O=C(NN1C(=O)c2ccccc2NC1c1ccccn1)c1ccccc1 (centres undefined) | 107.5 | -2.1 | 39.3* | -0.1 | x
C=CCSc1nnc(NC(=O)c2c(CC)noc2C)s1 | 91.9 | -5.4 | 4.9 | 0.0 | x
COc1ccc(/C=C/C(=O)NC(=S)NNC(=O)c2cccnc2)cc1 | 84.5 | -12.4 | -15.4 | -0.1 | x

Screening results: PubChem BioAssay, several laboratories
